Assay results from publication PMC4477344 (Diabetes, 2015).
Where no end group is shown, it is not given here.

Tests used:
Dpp4 = conditions: cited from earlier work
[1] = test system: diet-induced obese (DIO) mice; experiment: GLP-1; assay type: in vivo, C57BL/6J male mice; conditions: continuous infusion for up to 16 weeks
Summary of the method: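 Mice were started on high-fat diet at 6–10 weeks of age and fed it for 7–22 weeks. At 13–28 weeks of age they were randomized by body weight and given osmotic minipumps delivering vehicle (0.154 mol/L NaCl/0.2% human serum albumin) or test compound at 50–70 nmol/kg/day for […]. Body weight was recorded weekly and food intake twice weekly. Fat and lean mass were measured by DXA at week 15. n = 6 per group.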

Substance | time of cleavage in vivo by Dpp4 to GLP-1(9-36)amide (Dpp4) [min] | adverse effects [1]
GLP-1(7-36)amide | 1 to 2 | 
LVKGR-NH2 [GLP-1(32-36)amide] |  | No adverse effects
